# Measurements: ChEMBL document CHEMBL3585302, “Synthesis and antibacterial activities of cadiolides A, B and C and analogues” (Bioorg Med Chem, 2015)
# Active and inactive are the calls of the source. No cut-off for these calls is given here.
# Legend:
# Enterococcus faecalis [1] = assay: Antibacterial activity against Enterococcus faecalis CECT 481 assessed as inhibition of microbial growth incubated for 18 hrs by 2-fold microtiter broth dilution method; format: functional, organism-based; settings: CECT 481, 18 h
# Method in brief: (§1)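 Compounds in DMSO, ten 2-fold serial dilutions (125 down to 0.24 µg/mL tested). Bacteria at OD620 = 0.001 in Nutrient Broth mixed 1:1 with dilutions. Incubated overnight (18 h) at 28°C or 37°C according to strain. Growth read turbidimetrically at OD620. MIC is the lowest concentration giving complete growth inhibition. Triplicate runs. Tetracycline as reference.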
# Bacillus cereus [2] = assay: Antibacterial activity against Bacillus cereus CECT 148 assessed as inhibition of microbial growth incubated for 18 hrs by 2-fold microtiter broth dilution method; format: functional, organism-based; settings: CECT 148, 18 h; method in brief: as §1
# [3] = test system: Pectobacterium carotovorum; assay: Antibacterial activity against Erwinia carotovora CECT 225 assessed as inhibition of microbial growth incubated for 18 hrs by 2-fold microtiter broth dilution method; format: functional, organism-based; settings: CECT 225, 18 h; method in brief: as §1
# Salmonella typhi [4] = assay: Antibacterial activity against Salmonella typhi CECT 409 assessed as inhibition of microbial growth incubated for 18 hrs by 2-fold microtiter broth dilution method; format: functional, organism-based, Salmonella enterica subsp. enterica serovar Typhi; settings: Salmonella enterica, CECT 409, 18 h
# Method in brief: (§2)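 Compounds in DMSO, ten 2-fold serial dilutions (125 down to 0.24 µg/mL), mixed 1:1 with bacteria in Nutrient Broth at OD620 = 0.001. Incubated overnight (18 h) at 28 or 37 °C depending on strain. Growth read turbidimetrically at OD620; MIC is the lowest concentration completely inhibiting growth, per CLSI. Triplicate runs; tetracycline reference.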
# Staphylococcus aureus [5] = assay: Antibacterial activity against Staphylococcus aureus CECT 86 assessed as inhibition of microbial growth incubated for 18 hrs by 2-fold microtiter broth dilution method; format: functional, organism-based; settings: CECT 86, 18 h; method in brief: as §1
# Escherichia coli [6] = assay: Antibacterial activity against Escherichia coli CECT 100 assessed as inhibition of microbial growth incubated for 18 hrs by 2-fold microtiter broth dilution method; format: functional, organism-based; settings: CECT 100, 18 h; method in brief: as §1
# Bacillus subtilis [7] = assay: Antibacterial activity against Bacillus subtilis CECT 35 assessed as inhibition of microbial growth incubated for 18 hrs by 2-fold microtiter broth dilution method; format: functional, organism-based; settings: CECT 35, 18 h; method in brief: as §1
# Escherichia coli [8] = assay: Antibacterial activity against Escherichia coli CECT 405 assessed as inhibition of microbial growth incubated for 18 hrs by 2-fold microtiter broth dilution method; format: functional, organism-based; settings: CECT 405, 18 h; method in brief: as §1
# [9] = test system: Pectobacterium carotovorum; assay: Antibacterial activity against Erwinia carotovora CECT 225 assessed as inhibition of microbial growth at 125 ug/ml incubated for 18 hrs by 2-fold microtiter broth dilution method; format: functional, organism-based; method in brief: as §1
# Bacillus subtilis [10] = assay: Antibacterial activity against Bacillus subtilis CECT 35 assessed as inhibition of microbial growth at 125 ug/ml incubated for 18 hrs by 2-fold microtiter broth dilution method; format: functional, organism-based; method in brief: as §1
# Salmonella typhi [11] = assay: Antibacterial activity against Salmonella typhi CECT 409 assessed as inhibition of microbial growth at 125 ug/ml incubated for 18 hrs by 2-fold microtiter broth dilution method; format: functional, organism-based; settings: Salmonella enterica subsp. enterica serovar Typhi; method in brief: as §2
# Escherichia coli [12] = assay: Antibacterial activity against Escherichia coli CECT 405 assessed as inhibition of microbial growth at 125 ug/ml incubated for 18 hrs by 2-fold microtiter broth dilution method; format: functional, organism-based; method in brief: as §1
# Staphylococcus aureus [13] = assay: Antibacterial activity against Staphylococcus aureus CECT 86 assessed as inhibition of microbial growth at 125 ug/ml incubated for 18 hrs by 2-fold microtiter broth dilution method; format: functional, organism-based; method in brief: as §1
# Enterococcus faecalis [14] = assay: Antibacterial activity against Enterococcus faecalis CECT 481 assessed as inhibition of microbial growth at 125 ug/ml incubated for 18 hrs by 2-fold microtiter broth dilution method; format: functional, organism-based; method in brief: as §1
# Bacillus cereus [15] = assay: Antibacterial activity against Bacillus cereus CECT 148 assessed as inhibition of microbial growth at 125 ug/ml incubated for 18 hrs by 2-fold microtiter broth dilution method; format: functional, organism-based; method in brief: as §1
# Escherichia coli [16] = assay: Antibacterial activity against Escherichia coli CECT 100 assessed as inhibition of microbial growth at 125 ug/ml incubated for 18 hrs by 2-fold microtiter broth dilution method; format: functional, organism-based; method in brief: as §1
Structure (SMILES),MIC (Enterococcus faecalis [1]) [µg/mL],MIC (Bacillus cereus [2]) [µg/mL],MIC [3] [µg/mL],MIC (Salmonella typhi [4]) [µg/mL],MIC (Staphylococcus aureus [5]) [µg/mL],MIC (Escherichia coli [6]) [µg/mL],MIC (Bacillus subtilis [7]) [µg/mL],MIC (Escherichia coli [8]) [µg/mL],growth inhibition (GI) [9],growth inhibition (GI) (Bacillus subtilis [10]),growth inhibition (GI) (Salmonella typhi [11]),growth inhibition (GI) (Escherichia coli [12]),growth inhibition (GI) (Staphylococcus aureus [13]),growth inhibition (GI) (Enterococcus faecalis [14]),growth inhibition (GI) (Bacillus cereus [15]),growth inhibition (GI) (Escherichia coli [16])
O=C1O/C(=C\c2cc(Br)c(O)c(Br)c2)C(c2cc(Br)c(O)c(Br)c2)=C1C(=O)c1ccc(O)c(Br)c1,3.9,3.9,125,3.9,3.9,> 125,125,1.95,–,–,–,–,–,–,–,–
COc1c(Br)cc(C2=C(C(=O)c3ccc(O)c(Br)c3)C(=O)O/C2=C\c2cc(Br)c(O)c(Br)c2)cc1Br,–,–,–,–,–,–,–,–,inactive,inactive,inactive,inactive,inactive,inactive,inactive,inactive
COc1ccc(C2=C(C(=O)c3ccc(O)c(Br)c3)C(=O)O/C2=C\c2ccc(O)c(Br)c2)cc1,–,–,–,–,–,–,–,–,inactive,inactive,inactive,inactive,inactive,inactive,inactive,inactive
O=C1O/C(=C\c2ccc(O)cc2)C(c2ccc(O)cc2)=C1C(=O)c1ccco1,31.2,15.6,> 125,15.6,15.6,31.2,> 125,31.2,–,–,–,–,–,–,–,–
COc1ccc(C2=C(C(=O)c3ccc(O)cc3)C(=O)O/C2=C\c2ccc(O)c(Br)c2)cc1Br,–,–,–,–,–,–,–,–,inactive,inactive,inactive,inactive,inactive,inactive,inactive,inactive
O=C1O/C(=C\c2ccc(O)cc2)C(c2ccc(O)cc2)=C1C(=O)c1ccc(O)cc1,125,62.5,125,125,62.5,62.5,> 125,62.5,–,–,–,–,–,–,–,–
O=C1O/C(=C\c2ccc(O)c(Br)c2)C(c2ccc(O)c(Br)c2)=C1C(=O)c1ccc(O)cc1,31.2,15.6,125,31.2,31.2,15.6,125,15.6,–,–,–,–,–,–,–,–
COc1ccc(C2=C(C(=O)c3cc(Br)c(O)c(Br)c3)C(=O)O/C2=C\c2ccc(O)c(Br)c2)cc1Br,–,–,–,–,–,–,–,–,inactive,inactive,inactive,inactive,inactive,inactive,inactive,inactive
O=C1O/C(=C\c2cc(Br)c(O)c(Br)c2)C(c2cc(Br)c(O)c(Br)c2)=C1C(=O)c1ccc(O)cc1,3.9,3.9,125,3.9,3.9,> 125,125,7.81,–,–,–,–,–,–,–,–
COc1c(Br)cc(C2=C(C(=O)c3ccco3)C(=O)O/C2=C\c2ccc(O)c(Br)c2)cc1Br,–,–,–,–,–,–,–,–,inactive,inactive,inactive,inactive,inactive,inactive,inactive,inactive
O=C1O/C(=C\c2ccc(O)cc2)C(c2cc(Br)c(O)c(Br)c2)=C1C(=O)c1cc(Br)c(O)c(Br)c1,7.81,7.81,125,7.81,7.81,> 125,125,7.81,–,–,–,–,–,–,–,–
O=C1O/C(=C\c2ccc(O)c(Br)c2)C(c2ccc(O)cc2)=C1C(=O)c1ccc(O)c(Br)c1,> 125,3.9,> 125,125,> 125,> 125,> 125,125,–,–,–,–,–,–,–,–
O=C1O/C(=C\c2ccc(O)c(Br)c2)C(c2ccc(O)cc2)=C1C(=O)c1ccc(O)cc1,> 125,125,> 125,> 125,> 125,> 125,> 125,> 125,–,–,–,–,–,–,–,–
O=C1O/C(=C\c2cc(Br)c(O)c(Br)c2)C(c2ccc(O)c(Br)c2)=C1C(=O)c1ccc(O)c(Br)c1,1.95,1.95,125,3.9,3.9,> 125,125,3.9,–,–,–,–,–,–,–,–
O=C1O/C(=C\c2cc(Br)c(O)c(Br)c2)C(c2cc(Br)c(O)c(Br)c2)=C1C(=O)c1cc(Br)c(O)c(Br)c1 [CADIOLIDE B],7.81,7.81,> 125,15.6,7.81,> 125,> 125,7.81,–,–,–,–,–,–,–,–
O=C1O/C(=C\c2cc(Br)c(O)c(Br)c2)C(c2ccc(O)cc2)=C1C(=O)c1cc(Br)c(O)c(Br)c1,15.6,15.6,125,15.6,15.6,> 125,125,15.6,–,–,–,–,–,–,–,–
CN(C)[C@@H]1C(O)=C(C(N)=O)C(=O)[C@@]2(O)C(O)=C3C(=O)c4c(O)cccc4[C@@](C)(O)[C@H]3C[C@@H]12 [TETRACYCLINE],0.48,3.9,3.9,7.81,0.24,3.9,0.97,7.81,–,–,–,–,–,–,–,–
O=C1O/C(=C\c2ccc(O)c(Br)c2)C(c2ccc(O)c(Br)c2)=C1C(=O)c1cc(Br)c(O)c(Br)c1 [CADIOLIDE C],3.9,3.9,125,3.9,3.9,> 125,125,3.9,–,–,–,–,–,–,–,–
